Source: article PMC7982424 (Acta Pharmaceutica Sinica. B, 2020)

How the values were obtained:
HIV-1NL4-3 = test: Anti-HIV-1 assay in TZM-GFP cells; assay type: cell-based; conditions: for inhibition at 2 µM: Human immunodeficiency virus 1, read-out: Inhibition at 2 μmol/L; for inhibition at 20 µM: Human immunodeficiency virus 1, read-out: Inhibition at 20 μmol/L
Summary of the method: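 TZM-GFP cells seeded at 1 × 10^4 per well; after 24 h, medium replaced with test compound at 20 μmol/L, with actives retested at 2 μmol/L. HIV-1NL4-3 (HEK 293FT-transfection stock, MT2-propagated, PEG-concentrated) added at MOI 1 24 h later. After 48 h, GFP-positive cells counted by imaging; inhibition relative to DMSO controls. Duplicates, at least two independent experiments.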

[1] = Microsomal stability assay, human liver microsomes; assay type: in vitro ADME; conditions: for half-life at 1 μmol/L: human, pH 7.4
Cytotoxicity assay = assay type: cell-based; conditions: human, TZM-GFP cells
Summary of the method: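 TZM-GFP cells were plated at 1 × 10^4 cells per well and exposed continuously to increasing concentrations of test compound for 72 h. Viable cells were counted by XTT. CC50 came from a log(inhibitor) vs normalized response, variable-slope fit for each independent assay, then averaged. Runs were in duplicate across at least two independent experiments; mean ± SD.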

[2] = Microsomal stability assay, mouse liver microsomes; assay type: in vitro ADME; conditions: for half-life at 1 μmol/L: mouse, pH 7.4

Row | half-life at 1 μmol/L [1] | half-life at 1 μmol/L [2] | fold increase of half-life over PF74 in HLMs ([1]; relative to PF74) | fold increase of half-life over PF74 in MLMs ([2]; relative to PF74) | Compound | Inhibition at 2 μmol/L (HIV-1NL4-3; 2 μmol/L compound, HIV-1 in TZM-GFP cells) | CC50 at 72 h (Cytotoxicity assay) | inhibition at 2 µM (HIV-1NL4-3) | inhibition at 20 µM (HIV-1NL4-3)
1 | 12 min | 4.6 min |  |  | Cc1cn(CC(=O)N[C@@H](Cc2ccccc2)C(=O)N(C)c2ccc(Cl)cc2)c(=O)[nH]c1=O [Compound 10, (S)-N-(4-Chlorophenyl)-N-methyl-2-(2-(5-methyl-2,4-dioxo-3,4-dihydropyrimidin-1(2H)-yl)acetamido)-3-phenylpropanamide] | exhibited inhibition | > 50 µM |  | 
2 | 15 min | 3.6 min |  |  | CN(C(=O)[C@H](Cc1ccccc1)NC(=O)CNC(=O)c1ccccc1)c1ccccc1 [Compound 18, (S)-N-(2-((1-(Methyl(phenyl)amino)-1-oxo-3-phenylpropan-2-yl)amino)-2-oxoethyl)benzamide] |  | > 50 µM | 15% | 96%
3 | 36 min | 13 min | 51 fold | 22 fold | CN(C(=O)[C@H](Cc1ccccc1)NC(=O)CNC(=O)c1ccccc1)c1ccc(Cl)cc1 [Compound 20, (S)-N-(2-((1-((4-Chlorophenyl)(methyl)amino)-1-oxo-3-phenylpropan-2-yl)amino)-2-oxoethyl)benzamide] |  | > 50 µM |  | 
4 | 12 min | 3.6 min |  |  | CN(C(=O)[C@H](Cc1ccccc1)NC(=O)CNC(=O)c1ccccc1)c1cccc(F)c1 [Compound 23, (S)-N-(2-((1-((3-Fluorophenyl)(methyl)amino)-1-oxo-3-phenylpropan-2-yl)amino)-2-oxoethyl)benzamide] |  | > 50 µM | 3% | 94%

The next lines start with the compound.

Row | Compound | half-life at 1 μmol/L [1] | half-life at 1 μmol/L [2] | fold increase of half-life over PF74 in HLMs ([1]; relative to PF74) | fold increase of half-life over PF74 in MLMs ([2]; relative to PF74) | Inhibition at 2 μmol/L (HIV-1NL4-3; 2 μmol/L compound, HIV-1 in TZM-GFP cells) | CC50 at 72 h (Cytotoxicity assay) | inhibition at 2 µM (HIV-1NL4-3) | inhibition at 20 µM (HIV-1NL4-3)
5 | Cc1ccc(N(C)C(=O)[C@H](Cc2ccccc2)NC(=O)CNC(=O)c2ccccc2)cc1 [Compound 19, (S)-N-(2-((1-(Methyl(p-tolyl)amino)-1-oxo-3-phenylpropan-2-yl)amino)-2-oxoethyl)benzamide] | 22 min | 5 min |  |  |  | > 50 µM |  | 
6 | CCN(C(=O)[C@H](Cc1ccccc1)NC(=O)CNC(=O)c1ccccc1)c1ccccc1 [Compound 26, (S)-N-(2-((1-(Ethyl(phenyl)amino)-1-oxo-3-phenylpropan-2-yl)amino)-2-oxoethyl)benzamide] | 14 min | 2.4 min |  |  |  | > 50 µM |  | 
